Screens deposited in PubChem BioAssay by several laboratories.
PG9 binder = binds the HIV-1 gp120 antibody PG9 | AID 624416 | 0.43% of 360,000 active | TR-FRET gp120-PG9 antibody binding | inhibition, % at 6.7 µM; in the data active means inhibition above about 8.5%
NR2E3 ag-1 = agonists of human NR2E3 nuclear receptor | AID 602229 | inhibition of corepressor binding, % at 3.98 µM | 0.35% of 360,000 active | CHO-S Gal4-NCOR/VP16-NR2E3 two-hybrid, luciferase | Q9Y5X4;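 active means inhibition above the mean of all tested compounds plus 3 SD, cut at about 70% in these data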;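 further: 0% = DMSO with NR2E3 transfected cells and 100% = cells lacking NR2E3 construct; higher means lower luciferase signal from less NR2E3 corepressor binding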
Rev-erbA mod = Rev-erb alpha (human) modulation; P20393; Rev-erbα–FITC-DNA binding, fluorescence polarization, 90 min; activity, % at 10 µM; 0.79% of 370,000 active; AID 1259318;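 active means activity above about 14%, limit read from the data; passing the limit was not always enough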;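 further: 0% = DMSO wells with 35 nM protein and 100% = DMSO wells with 750 nM protein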
Target sequence (P20393 whole entry, looked up): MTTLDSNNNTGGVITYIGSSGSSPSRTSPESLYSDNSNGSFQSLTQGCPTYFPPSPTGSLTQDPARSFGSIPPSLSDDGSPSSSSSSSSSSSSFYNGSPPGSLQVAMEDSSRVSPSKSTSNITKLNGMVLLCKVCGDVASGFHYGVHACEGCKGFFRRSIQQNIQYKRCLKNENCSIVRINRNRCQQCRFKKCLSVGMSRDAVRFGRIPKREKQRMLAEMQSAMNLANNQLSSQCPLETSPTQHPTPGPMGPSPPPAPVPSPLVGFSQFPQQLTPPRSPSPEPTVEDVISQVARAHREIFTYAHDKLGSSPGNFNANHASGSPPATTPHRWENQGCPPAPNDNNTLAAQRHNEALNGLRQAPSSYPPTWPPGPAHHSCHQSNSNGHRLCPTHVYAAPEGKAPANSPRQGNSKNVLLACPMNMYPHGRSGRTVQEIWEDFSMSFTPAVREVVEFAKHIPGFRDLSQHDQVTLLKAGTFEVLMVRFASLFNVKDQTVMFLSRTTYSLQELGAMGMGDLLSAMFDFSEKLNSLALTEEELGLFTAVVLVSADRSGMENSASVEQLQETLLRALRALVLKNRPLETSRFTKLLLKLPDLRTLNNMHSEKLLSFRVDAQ
NR2E3 ag-2 = activates human photoreceptor nuclear receptor NR2E3 | Q9Y5X4 | GST-NR2E3/biotin-RetCOR TR-FRET, 1536-well | inhibition of corepressor binding, % at 4.78 µM | 0.12% of 320,000 active | AID 2300;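 active means percent inhibition above the cutoff of mean plus 3 SD of all tested compounds, set per screening campaign, cut at about 20% in these data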;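 further: 0% = DMSO wells and 100% = biotin wells as full block of FRET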
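System: GST-tagged NR2E3 plus biotinylated RetCOR corepressor; Amount: 1.35 nM GST-tagged NR2E3 final; Dosing: single nominal compound dose of 4.8 µM; Schedule: 5 h incubation at 4 °C; Technique: TR-FRET with europium anti-GST and streptavidin-D2, 340 nm excitation; Controls: biotin wells as high control, 0.6% DMSO wells as low control.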
NR2E3 ag confirm = confirmation of human NR2E3 agonists; 51% of 2,300 active; shares compounds with NR2E3 ag-1; CHO-S mammalian two-hybrid NR2E3-NCOR, luciferase luminescence; inhibition, % at 3.98 µM; AID 624378;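 active means average inhibition above a cutoff equal to the mean inhibition of all tested compounds plus one SD, cut at about 70% in these data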;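 further: 0% = DMSO in NR2E3 cells and 100% = DMSO in cells lacking NR2E3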
GAL4-VP16 luc = GAL4-VP16 reporter inhibition in NR2E3 agonist counterscreen | shares compounds with NR2E3 ag-1 | CHO-S GAL4-VP16 luciferase reporter, luminescence | inhibition, % at 3.98 µM | 29% of 2,300 active;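 active means mean inhibition above a cutoff equal to the average over all tested compounds plus one standard deviation, cut at about 70% in these data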;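 further: luciferase from a UAS reporter driven by GAL4-VP16 transactivation; 0% = DMSO with VP16-transfected cells and 100% = DMSO with cells lacking VP16; higher means less reporter light so more repression of VP16 activity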
* marks the source's active call; other numbers are inactive results; · = not tested or not shown. In the library only some 1.5% were active in any assay of this set; here they are far more common.

SMILES	PG9 binder	NR2E3 ag-1	Rev-erbA mod	NR2E3 ag-2	NR2E3 ag confirm	GAL4-VP16 luc
O=C(NC(=S)/C(=C1\CCCCCN1)[N+](=O)[O-])c1ccccc1	·	52	·	·	23	-11
CC(=O)OCC(=O)[C@@]1(O)CCC2C3CCC4=CC(=O)C=CC4(C)C3[C@@H](O)C[C@@]21C (stereo not given in full)	·	·	-9	·	·	·
COc1ccc(C=NNC(=O)c2cc(-c3ccc(C)c(C)c3)n[nH]2)cc1OCc1ccccc1	·	·	-30	·	·	·
CCOc1ccc(-c2nc(CSCC(=O)NCC3CCCO3)c(C)o2)cc1 (stereo not given)	0	104*	3	1	92*	87*
CCCc1ccc(Oc2cn[nH]c2-c2ccc(O)c(C)c2O)cc1	0	49	7	2	61	58
CCCN1CCCCC(NC(=O)c2c(F)cccc2F)C1=O (stereo not given)	-1	·	-3	·	·	·
Cc1cc(NC(=O)Cc2ccccc2)c2ccccc2n1	-1	64	5	0	87*	69
Cc1nc(N2CCN(C)CC2)c2c(C)c(C(=O)Nc3ccc(C)c(F)c3)sc2n1	-4	-20	1	0	·	·
COc1ccc(CCNc2nc(C)nc3c2oc2ccccc23)cc1OC	0	73*	-1	1	90*	73*
CC(=O)N(CC(=O)N(CC(=O)O)c1ccc(Cl)cc1)c1ccc(Cl)cc1	-2	3	4	·	·	·
CC/C=C(\C(=O)N[C@@H]1C(=O)N2C(C(=O)OCOC(=O)C(C)(C)C)=C(COC(N)=O)CS[C@H]12)c1csc(N)n1	·	·	-4	·	·	·
CCNC(=O)Nc1cc(S(=O)(=O)Nc2ccc(OC)cc2)ccc1N1CCOCC1	·	85*	·	0	84*	76*
COc1ccc(-c2cc(C(=O)Nc3cc(C)on3)no2)cc1	2	·	0	2	·	·
CCc1cccc(C)c1NC(=O)C1CCN(C(=O)c2ccc([N+](=O)[O-])cc2)CC1	0	1	-1	-1	·	·
Cc1nnc(N2C(=O)C(=O)/C(=C(/O)c3ccc4c(c3)OCCO4)C2c2ccc(F)cc2)s1 (stereo not given)	5	-21	-3	3	·	·
Cc1c(C(=O)NC2=NCCS2)oc2ccccc12	1	-100	1	1	·	·
N[C@H](Cc1ccccc1)C(=O)O	·	·	-10	·	·	·
Cc1ccc(OCc2nnc(NC(=O)c3cccnc3)s2)cc1	3	-20	1	-1	·	·
C=CCNC(=O)Cc1c(OC)ccc2cc(Br)ccc12	8	23	5	6	·	·
O=C(NCc1ccccc1)N1CCN(c2ccc(F)cc2)CC1	3	-13	5	1	·	·
CCCn1c(CN2CCN(c3cccc(Cl)c3)CC2)nc2c1c(=O)n(C)c(=O)n2C	0	93*	2	-1	94*	85*
O=C1NC(=S)SC1=Cc1ccccc1Br	0	74*	4	·	95*	72*
O=c1[nH]c(SCCOc2cccc3ccccc23)nc2ccccc12	-12	-6	-1	-1	·	·
Cc1cccc(C)c1NC(=O)CCn1cnc2ccccc2c1=O	-1	-15	3	-1	·	·
CCCN(CCC)S(=O)(=O)c1ccc(C(=O)Nc2nnc(CSC)o2)cc1	0	56	-2	-2	53	23
SMILES	PG9 binder	NR2E3 ag-1	Rev-erbA mod	NR2E3 ag-2	NR2E3 ag confirm	GAL4-VP16 luc
CCOC(=O)c1sc(Nc2nc(C)cc(C)n2)nc1C	0	14	1	3	·	·
CC(C)N1CCc2c(sc(NC(=O)c3ccc([N+](=O)[O-])o3)c2C(N)=O)C1	-24	48	2	2	84*	50
C/C(=N/NS(=O)(=O)c1ccc(CC(C)C)cc1)c1ccncc1	0	104*	-2	-2	21	45
CN(Cc1ccc(F)cc1)C(=O)c1cc(COc2ccc(-n3cncn3)cc2)on1	0	73*	-5	·	61	63
Cc1ccn2c(NC3CCCC3)c(-c3ccccn3)nc2c1	-4	69	0	-1	9	-42
CC#CC(=O)N[C@H]1CC[C@@]23CCCN2C(=O)CCC[C@H]3[C@H]1C	·	·	-1	·	·	·
O=C1c2ccccc2C(=O)N1Nc1ccccc1	0	58	4	1	19	20
O=C(CCc1ccccc1)NC(=S)Nc1cccc(Br)c1	0	-13	-1	-2	·	·
O=C(OCCN1C(=O)c2ccccc2C1=O)c1ccc(S(=O)(=O)N2CCCCCC2)cc1	1	-14	3	-2	·	·
Cc1ccc(OCCN2CCC2(C)C(=O)NCc2ccc(C(F)(F)F)cc2)cc1 (stereo not given)	-2	53	-5	·	-2	-3
CC(C)(C)c1ccc(/C=C(\c2nc3ccccc3[nH]2)S(=O)(=O)c2ccccc2)cc1	·	81*	·	1	·	·
CCN(C(=O)CN1C(=O)NC2(CCCc3ccccc32)C1=O)c1ccc(F)cc1 (stereo not given)	2	0	-3	1	·	·
O=C(c1cc(COc2cccc(C(F)(F)F)c2)on1)N1CCC(c2ccncc2)CC1	0	101*	3	1	98*	80*
c1ccc(-c2nnc(-c3ccccn3)nc2NC2CCCCC2)cc1	-1	55	-1	-3	60	17
COc1ccc(S(=O)(=O)NNC(=O)C2COc3ccccc3O2)cc1[N+](=O)[O-] (stereo not given)	0	12	-5	0	·	·
Cc1nc(NC(=O)c2ccco2)sc1C(=O)Nc1ccc(Br)cc1	·	54	·	7	64	22
Cc1cc(C(=O)COC(=O)c2ccccc2O)c(C)n1CC1CCCO1 (stereo not given)	-2	95*	3	0	89*	80*
CC(CN1CCN(CCOCCO)CC1)CN1c2ccccc2Sc2ccc(Cl)cc21 (stereo not given)	-1	49	-1	·	26	7
CC1=CC(C)(C)N2C(=O)C3(NCCc4c3[nH]c3ccccc43)c3cc(C)cc1c32 (stereo not given)	-2	57	3	-1	12	6
CCC(C)Oc1cc(-c2ccnc(Nc3cccc(Cl)c3)n2)ccn1 (stereo not given)	-1	57	-2	1	94*	41
Cc1ccccc1OCCCCc1c(C)n[nH]c1C	-1	71*	5	2	91*	60
CCOC(=O)C1CCCN(S(=O)(=O)c2ccc(S(=O)(=O)N(CC)CC)cc2)C1 (stereo not given)	0	84*	-3	1	97*	89*
COP(=O)(O)C(COCCC(CC(C)C)NC(=O)OCc1ccccc1[N+](=O)[O-])NC(=O)OCc1ccccc1 (stereo not given)	·	·	6	·	·	·
Cc1ccc(S(=O)(=O)N2[C@@H](c3ccc(C(C)(C)C)cc3)C(C(=O)O)=CC[C@H]2c2cccs2)cc1	0	51	0	·	-4	-5
CN(C)c1ccc(Sc2ccc3nc(N)nc(N)c3c2)cc1	-4	76*	0	·	36	52
SMILES	PG9 binder	NR2E3 ag-1	Rev-erbA mod	NR2E3 ag-2	NR2E3 ag confirm	GAL4-VP16 luc
O=C(Nc1ccc(-n2ccc(C(F)(F)F)n2)cc1)Nc1cccc(Cl)c1	0	82*	4	-1	99*	75*
O=C(O)c1ccccc1C(=O)Nc1ccc(Oc2cccc3ccccc23)cc1	-1	67	-7	·	-16	23
CC(=O)c1cc(NC(=O)c2cccc(C(F)(F)F)c2)c(=O)oc1C	1	-19	-6	0	·	·
Brc1ccc(CSc2nnc(SCc3ccccc3)s2)cc1	·	·	-1	·	·	·
CC(C)CCCCCCCCCCCCC(=O)NCC(=O)NC1C(C)OC(Nc2ncnc3nc[nH]c23)C(O)C1O (stereo not given)	-1	72*	-4	·	98*	97*
Cc1ccccc1CN1CCCCC(NC(=O)c2ccc(N(C)C)cc2)C1=O (stereo not given)	·	·	5	·	·	·
